ChEMBL document CHEMBL4014306, “Pyrazolopyrimidines as Potent Stimulators for Transient Receptor Potential Canonical 3/6/7 Channels” (J Med Chem, 2017)

Assays:
Type in all cases: cell-based
[1] = target: T1, Short transient receptor potential channel 6 (Mus musculus, UniProt Q61143); test: Agonist activity at mouse TRPC6 expressed in HEK293 cells co-expressing Gq11-PLCbeta fused M5 receptor assessed as increase in intracellular calcium level measured for 2.5 mins by Fluo-8-AM dye-based fluorescence assay
T1 sequence (Q61143 whole entry): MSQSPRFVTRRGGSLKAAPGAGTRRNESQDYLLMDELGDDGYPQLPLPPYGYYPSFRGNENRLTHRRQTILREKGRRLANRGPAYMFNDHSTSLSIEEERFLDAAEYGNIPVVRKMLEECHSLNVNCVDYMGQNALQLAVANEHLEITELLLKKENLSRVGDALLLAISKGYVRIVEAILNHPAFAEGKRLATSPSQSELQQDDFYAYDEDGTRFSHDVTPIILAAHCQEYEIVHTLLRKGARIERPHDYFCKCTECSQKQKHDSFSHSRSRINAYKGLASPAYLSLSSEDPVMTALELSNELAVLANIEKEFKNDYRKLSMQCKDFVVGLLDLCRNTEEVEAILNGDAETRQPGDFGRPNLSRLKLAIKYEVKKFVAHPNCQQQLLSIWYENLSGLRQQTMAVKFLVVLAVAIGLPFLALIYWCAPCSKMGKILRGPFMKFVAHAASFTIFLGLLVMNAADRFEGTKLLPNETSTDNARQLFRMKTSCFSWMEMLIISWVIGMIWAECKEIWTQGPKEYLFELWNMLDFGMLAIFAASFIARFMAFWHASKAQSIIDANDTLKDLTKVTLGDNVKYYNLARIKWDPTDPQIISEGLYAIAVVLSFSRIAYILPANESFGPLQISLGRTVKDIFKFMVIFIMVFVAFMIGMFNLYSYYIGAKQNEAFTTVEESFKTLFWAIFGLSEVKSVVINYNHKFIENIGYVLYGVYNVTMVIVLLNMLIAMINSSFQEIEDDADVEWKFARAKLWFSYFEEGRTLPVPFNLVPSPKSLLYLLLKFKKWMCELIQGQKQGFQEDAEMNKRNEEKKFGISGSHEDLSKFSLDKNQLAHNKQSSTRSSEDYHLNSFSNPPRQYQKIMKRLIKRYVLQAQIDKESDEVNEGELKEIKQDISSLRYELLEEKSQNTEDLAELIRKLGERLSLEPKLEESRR

[2] = target: T2, Short transient receptor potential channel 4 (Mus musculus, UniProt Q9QUQ5); test: Antagonist activity at mouse TRPC4beta expressed in HEK293 cells co-expressing MOR decrease in DAMGO-evoked intracellular calcium level by Fluo-8-AM dye-based fluorescence assay
T2 sequence (Q9QUQ5 whole entry): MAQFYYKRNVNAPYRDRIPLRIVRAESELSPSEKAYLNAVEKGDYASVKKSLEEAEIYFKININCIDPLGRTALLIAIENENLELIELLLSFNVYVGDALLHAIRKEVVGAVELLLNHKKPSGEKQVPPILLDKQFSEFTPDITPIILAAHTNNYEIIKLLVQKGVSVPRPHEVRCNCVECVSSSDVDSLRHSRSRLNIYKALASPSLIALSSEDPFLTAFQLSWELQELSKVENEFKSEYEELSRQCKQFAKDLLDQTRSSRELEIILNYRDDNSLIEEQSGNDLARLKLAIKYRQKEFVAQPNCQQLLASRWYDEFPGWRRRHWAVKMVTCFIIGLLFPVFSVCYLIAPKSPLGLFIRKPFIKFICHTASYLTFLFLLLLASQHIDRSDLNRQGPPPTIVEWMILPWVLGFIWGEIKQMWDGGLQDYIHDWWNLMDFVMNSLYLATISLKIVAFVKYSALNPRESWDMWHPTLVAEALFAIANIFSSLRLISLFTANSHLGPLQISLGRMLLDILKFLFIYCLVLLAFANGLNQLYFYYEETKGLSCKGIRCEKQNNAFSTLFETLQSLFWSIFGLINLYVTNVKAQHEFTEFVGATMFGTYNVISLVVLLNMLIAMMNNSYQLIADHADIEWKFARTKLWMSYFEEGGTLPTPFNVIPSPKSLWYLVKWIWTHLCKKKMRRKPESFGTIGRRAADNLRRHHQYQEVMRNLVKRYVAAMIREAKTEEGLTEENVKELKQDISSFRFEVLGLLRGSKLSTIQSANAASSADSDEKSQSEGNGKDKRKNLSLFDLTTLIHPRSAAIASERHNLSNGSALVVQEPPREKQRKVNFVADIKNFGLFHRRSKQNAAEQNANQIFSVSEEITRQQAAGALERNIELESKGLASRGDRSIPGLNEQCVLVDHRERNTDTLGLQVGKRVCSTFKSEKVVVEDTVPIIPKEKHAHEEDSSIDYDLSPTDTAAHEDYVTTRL
Procedure, shortened: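 MOR/TRPC4β HEK293 cells loaded with Ca2+ dye. Compound given before 1 μM DAMGO. IC50 estimated from one experiment in triplicate.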

HEK293 = test: Induction of intracellular calcium level in HEK293 cells at 100 uM measured for 2.5 mins by Fluo-4-AM dye based FLIPR assay; conditions: human, hek293, 2.5 min

EC50 [1]	IC50 [2]	EC50 ([1]; read-out: EC50)	IC50 ([2]; read-out: IC50)	SMILES	Activity (HEK293)
Not Active	Not Active			Cc1nn2c(O)cc(C3(C)CCN(C(=O)OC(C)(C)C)CC3)nc2c1-c1ccc(F)cc1	
Not Active	Not Active			Cc1nn2c(O)cc(C3CCN(C(=O)OC(C)(C)C)CC3)nc2c1-c1ccc(Cl)cc1	
	Not Active	8 µM		CCOC(=O)N1CCC(C)(c2cc(O)n3nc(C)c(-c4ccc([N+](=O)[O-])cc4)c3n2)CC1	
Not Active	Not Active			CCC(=O)N1CCC(C)(c2cc(O)n3nc(C)c(-c4ccc(F)cc4)c3n2)CC1	
Not Active	Not Active			Cc1nn2c(O)cc(C3(C)CCN(C(=O)C(C)(C)C)CC3)nc2c1-c1ccc(F)cc1	
Not Active	Not Active			COc1ccc(S(=O)(=O)N2CCC(C)(c3cc(O)n4nc(C)c(-c5ccc(F)cc5)c4n3)CC2)cc1	
Not Active	Not Active			COc1ccc(CC(=O)N2CCC(C)(c3cc(O)n4nc(C)c(-c5ccc([N+](=O)[O-])cc5)c4n3)CC2)cc1OC	
		28.8 µM	35 µM	CCC(=O)N1CCC(c2cc(O)n3nc(C)c(-c4ccc(F)cc4)c3n2)CC1	
	Not Active	2 µM		CCOC(=O)N1CCC(c2cc(O)n3nc(C)c(-c4ccc([N+](=O)[O-])cc4)c3n2)CC1	
		12.3 µM	10 µM	Cc1nn2c(O)cc(C3CCN(C(=O)c4ccc(Br)nc4)CC3)nc2c1-c1ccc(F)cc1	
Not Active	Not Active			Cc1nn2c(O)cc(C3(C)CCN(S(=O)(=O)c4c(F)cccc4F)CC3)nc2c1-c1ccc([N+](=O)[O-])cc1	
Not Active	Not Active			Cc1nn2c(O)cc(C3CCN(C(=O)C(C)(C)C)CC3)nc2c1-c1ccc(F)cc1	
				C[N+](C)(C)CCOC(N)=O.[Cl-] [CARBACHOL]	Toxic
